ChEMBL document CHEMBL1159049, “Novel small molecule bradykinin B1 receptor antagonists. Part 3: hydroxyurea derivatives” (Bioorg Med Chem Lett, 2010)
≈ marks a conversion by molar mass, not a printed value. One block for each molecule: values may come before it.

Columns and labels:
B1 bradykinin receptor = biological target: T1, B1 bradykinin receptor (Homo sapiens, UniProt P46663); assay: Antagonist activity at bradykinin B1 receptor in human IMR90 cells assessed as inhibition of des-Arg-bradykinin-mediated calcium mobilization; type: functional, cell-based, IMR-90; settings: in the assay text read “des-Arg-kallidin-mediated” for “des-Arg-bradykinin-mediated”
T1 sequence (P46663 whole entry): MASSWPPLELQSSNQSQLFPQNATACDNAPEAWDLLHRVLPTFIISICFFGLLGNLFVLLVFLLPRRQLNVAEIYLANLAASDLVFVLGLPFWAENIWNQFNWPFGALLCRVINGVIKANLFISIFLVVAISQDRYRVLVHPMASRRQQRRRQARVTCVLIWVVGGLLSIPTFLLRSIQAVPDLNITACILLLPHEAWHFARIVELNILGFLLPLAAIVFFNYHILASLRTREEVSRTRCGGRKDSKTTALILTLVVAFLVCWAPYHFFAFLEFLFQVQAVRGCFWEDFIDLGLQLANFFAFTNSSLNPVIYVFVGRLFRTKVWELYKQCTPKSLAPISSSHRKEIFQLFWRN
In short: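 Human lung fibroblast IMR-90 cells pretreated with IL-1 beta; B1 receptor functional activity read as inhibition of DAKD-mediated calcium mobilization (CAM assay). Values are the numerical average of at least two experiments.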

[1] = Half life in Wistar rat at 1 mg/kg, iv […]; type: ADME, organism-based; settings: in vivo
In short: (§1)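 Male Wistar rats dosed at 1 mg/kg iv (group 1) and 1 mg/kg po (group 2). Plasma aliquots precipitated with methanol containing a structural analogue as internal standard, then analyzed by HPLC-MS/MS for time/concentration values. PK parameters (terminal t1/2, CL, F) derived from these profiles.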

[2] = Oral bioavailability in Wistar rat at 1 mg/kg; type: ADME, organism-based; settings: in vivo; in short: as §1
[3] = Clearance in Wistar rat at 1 mg/kg, iv […]; type: ADME, organism-based; settings: in vivo; in short: as §1
[4] = Compound remaining in PBS buffer after 5 days; type: physicochemical; settings: read-out: Stability
In short: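 Chemical stability: compound incubated in PBS buffer at 50 °C for 5 days; percent remaining determined.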

Caco-2 = assay: Ratio of permeability from basolateral to apical side to apical to basolateral side in human Caco-2 cells; type: ADME, cell-based
In short: (§2)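 Bidirectional permeability through Caco-2 cell monolayers; Papp measured apical-to-basolateral and basolateral-to-apical, with efflux ratio taken as B–A over A–B.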

[5] = Metabolic stability in human liver microsomes after 1 hr; type: ADME, Microsome; settings: read-out: Stability
In short: (§3)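 Incubation with human or rat liver microsomes for 1 h; percent parent remaining reported.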

[6] = Metabolic stability in rat liver microsomes after 1 hr; type: ADME, Microsome; settings: read-out: Stability; in short: as §3
Homo sapiens = organism: Homo sapiens; assay: Protein binding in human plasma; settings: read-out: PPB (converted)
[7] = Apparent permeability from apical to basolateral side of human Caco-2 cell; type: ADME, cell-based; in short: as §2
Hepatocyte = assay: Cytotoxicity against human hepatocytes; type: cell-based
In short: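 Cell viability in plateable cryopreserved human hepatocytes exposed to a range of concentrations up to 100 µM for 24 h at 37 °C; resazurin substrate, resorufin product detected by fluorimetry.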

[8] = Apparent permeability from basolateral to apical side of human Caco-2 cell; type: ADME, cell-based; in short: as §2
[9] = Aqueous Solubility in PBS buffer; type: physicochemical

SMILES: Cn1nnc(-c2c(F)cc(Cl)cc2-c2cnc(CNC(=O)N(O)C3CCCCC3)c(F)c2)n1
IC50 (B1 bradykinin receptor): 3.9 nM

SMILES: Cc1nc(-c2c(Cl)cc(Cl)cc2-c2cnc([C@@H](C)NC(=O)N(C)O)c(F)c2)no1
IC50 (B1 bradykinin receptor): 2.3 nM

SMILES: Cn1nnc(-c2c(F)cc(Cl)cc2-c2cnc(CNC(=O)NO)c(F)c2)n1
IC50 (B1 bradykinin receptor): 59 nM

SMILES: Cc1nc(-c2c(F)cc(Cl)cc2-c2ccc(CNC(=O)N(C)O)cc2)no1
IC50 (B1 bradykinin receptor): > 100 nM

SMILES: Cc1nc(-c2c(F)cc(Cl)cc2-c2ccc(CNC(=O)N(C)O)c(F)c2)no1
IC50 (B1 bradykinin receptor): 32 nM

SMILES: CCN(O)C(=O)NCc1ncc(-c2cc(Cl)cc(F)c2-c2nnn(C)n2)cc1F
IC50 (B1 bradykinin receptor): 4.6 nM

SMILES: CN(O)C(=O)NCc1ncc(-c2cc(Cl)cc(F)c2-c2nnn(C)n2)cc1F
IC50 (B1 bradykinin receptor): 17 nM

SMILES: Cc1nc(-c2c(F)cccc2-c2cnc([C@@H](C)NC(=O)N(C)O)c(F)c2)no1
IC50 (B1 bradykinin receptor): 31 nM

SMILES: Cc1nc(-c2c(F)cc(Cl)cc2-c2cnc([C@@H](C)NC(=O)N(C)O)c(C)c2)no1
IC50 (B1 bradykinin receptor): 3.6 nM

SMILES: Cc1nc(-c2c(F)cc(Cl)cc2-c2cnc(CNC(=O)N(C)O)c(F)c2)no1
IC50 (B1 bradykinin receptor): 17 nM

These reach a lower IC50 (B1 bradykinin receptor). Values come first.

IC50 (B1 bradykinin receptor): 1.2 nM | half-life [1]: 12 min | bioavailability [2]: 8% | clearance [3]: 58 mL/min/kg
SMILES: Cc1nc(-c2c(F)cc(Cl)cc2-c2cnc([C@@H](C)NC(=O)N(C)O)c(F)c2)no1

IC50 (B1 bradykinin receptor): 1 nM
SMILES: CC(C)N(O)C(=O)NCc1ncc(-c2cc(Cl)cc(F)c2-c2nnn(C)n2)cc1F

IC50 (B1 bradykinin receptor): 1.4 nM
SMILES: Cn1nnc(-c2c(F)cc(Cl)cc2-c2cnc(CNC(=O)N(O)C(C)(C)C)c(F)c2)n1

IC50 (B1 bradykinin receptor): 0.8 nM
SMILES: Cn1nnc(-c2c(F)cc(Cl)cc2-c2cnc(CNC(=O)N(O)C3CCCC3)c(F)c2)n1

remaining at 120 h [4]: > 99% | Ratio (Caco-2): < 3 | remaining at 1 h [5]: 61% | IC50 (B1 bradykinin receptor): 0.19 nM | half-life [1]: 47 min | remaining at 1 h [6]: 84% | bioavailability [2]: 78% | clearance [3]: 13 mL/min/kg | fraction unbound (Homo sapiens): 0.013 | Papp A→B [7]: 24 ×10⁻⁶ cm/s | Papp B→A [8]: 43 ×10⁻⁶ cm/s | solubility [9]: 39 µM (≈ 20 µg/mL)
SMILES: Cn1nnc(-c2c(F)cc(Cl)cc2-c2cnc(CNC(=O)N(O)C3CCC(F)(F)CC3)c(F)c2)n1
Activity (Hepatocyte): Non-toxic

IC50 (B1 bradykinin receptor): 0.5 nM | half-life [1]: 80 min | bioavailability [2]: 86% | clearance [3]: 8 mL/min/kg
SMILES: Cn1nnc(-c2c(F)cc(Cl)cc2-c2cnc(CNC(=O)N(O)C(CF)CF)c(F)c2)n1
